Source: PubChem BioAssay (Johns Hopkins Ion Channel Center)
Most compounds without a hit are left out; they make up all but 2.3% or so of the library.
TRPC4 inh: inhibitors of mouse TRPC4 channel, primary screen, Fluo4 calcium, HEK293 TRPC4beta/mu-opioid cells. DAMGO-evoked Fluo4 calcium flux; stronger effect = lower value. 300,000 tested, 0.39% active. Short transient receptor potential channel 4 (Mus musculus), Q9QUQ5. B-score at 10 µM;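 active = B-score over 3 SD under the library average, no early fluorescence shift, positive overall ratio signal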
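Signal: kinetic Fluo4 fluorescence imaging of calcium influx. Material: stable TRPC4beta/mu-opioid receptor HEK293 cells. Probe or stimulus: DAMGO in two steps, submaximal then maximal.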
TRPC4 agonist: activators of mouse TRPC4 channel, primary screen, Fluo4 calcium, HEK293 TRPC4beta/mu-opioid cells. Short transient receptor potential channel 4 (Mus musculus), Q9QUQ5. Fluo4 calcium fluorescence; stronger effect = higher value. B-score at 10 µM. 310,000 tested, 0.49% active;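 active = B-score above 5 SD of library B-scores, and initial fluorescence ratio not above library mean plus 5 SD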;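 also: positive B-score marks a calcium rise read as TRPC4 activation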
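Assay system – TRPC4beta and mu-opioid receptor HEK293 stable cells · Measured by – Fluo4 fluorescence, kinetic · Schedule – dye loading 45 min room temperature, 110 s kinetic read · Read-out – B-scored integrated calcium fluorescence ratio · Controls – buffer and maximal DAMGO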
TRPC4 potent: positive allosteric modulators of TRPC4, primary screen, cell-based, mouse TRPC4beta, HEK293 mu-opioid, Fluo-4 calcium; 310,000 tested, 0.42% active; DAMGO EC20, Fluo-4 Ca2+ flux; stronger effect = higher value; B-score at 10 µM; Short transient receptor potential channel 4 (Mus musculus), Q9QUQ5;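 active = B-score of calcium response area above 5 SD of library B-scores, with initial fluorescence ratio within 5 SD of library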;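 also: B-score of integrated fluorescence ratio over time as area under calcium response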
TRPC6 inh: mouse TRPC6 channel inhibitors, primary screen, cell-based, HEK293, membrane potential dye; ACh-evoked depolarization; stronger effect = lower value; 310,000 tested, 1.1% active; B-score at 10 µM;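 active = B-score under library mean minus 3 SD, initial fluorescence not abnormally high, positive integrated signal ratio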;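 also: B-score derived from integrated fluorescence ratio over the kinetic read; more negative B-score means stronger inhibition of depolarization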
Target sequence (Q61143 whole entry, looked up): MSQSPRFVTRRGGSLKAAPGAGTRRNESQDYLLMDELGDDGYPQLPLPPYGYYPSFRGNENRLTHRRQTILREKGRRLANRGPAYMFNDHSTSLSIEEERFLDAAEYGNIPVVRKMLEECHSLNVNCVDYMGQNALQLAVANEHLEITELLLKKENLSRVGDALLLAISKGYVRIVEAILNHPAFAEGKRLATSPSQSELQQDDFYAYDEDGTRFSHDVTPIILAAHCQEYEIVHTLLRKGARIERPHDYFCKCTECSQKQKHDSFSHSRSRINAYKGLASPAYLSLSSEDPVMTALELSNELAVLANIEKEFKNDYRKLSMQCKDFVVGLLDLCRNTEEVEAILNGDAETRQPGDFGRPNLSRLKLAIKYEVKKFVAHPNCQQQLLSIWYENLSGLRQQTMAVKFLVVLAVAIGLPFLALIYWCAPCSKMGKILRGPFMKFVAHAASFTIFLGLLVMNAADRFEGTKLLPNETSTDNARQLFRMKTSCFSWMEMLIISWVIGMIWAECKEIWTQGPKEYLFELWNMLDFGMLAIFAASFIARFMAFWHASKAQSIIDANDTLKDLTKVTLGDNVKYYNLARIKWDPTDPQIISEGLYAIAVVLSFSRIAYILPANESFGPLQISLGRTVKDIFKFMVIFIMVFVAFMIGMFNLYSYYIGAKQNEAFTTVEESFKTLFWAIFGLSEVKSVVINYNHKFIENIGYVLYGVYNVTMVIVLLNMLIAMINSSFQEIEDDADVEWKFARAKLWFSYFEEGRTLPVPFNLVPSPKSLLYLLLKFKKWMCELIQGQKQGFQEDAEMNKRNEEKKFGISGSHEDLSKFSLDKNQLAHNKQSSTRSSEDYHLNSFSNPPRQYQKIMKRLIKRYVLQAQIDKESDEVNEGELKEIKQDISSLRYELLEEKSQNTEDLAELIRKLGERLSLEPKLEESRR
TRPC6 activator: mouse TRPC6 channel activators, primary screen, cell-based, HEK293, membrane potential dye; Short transient receptor potential channel 6 (Mus musculus), Q61143; HEK293-TRPC6 membrane potential dye fluorescence; stronger effect = higher value; B-score at 10 µM; 310,000 tested, 0.13% active; AID 2550, 2010;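 active = B-score of the integrated fluorescence ratio above library mean plus 3 SD, and starting fluorescence ratio within library mean plus 5 SD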;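 also: higher score means more depolarization so channel activation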
TRPC4 spec 2: second selectivity test of TRPC6 inhibitors: effect on mouse TRPC4; shares compounds with TRPC6 inh; HEK293 TRPC4/MOR, membrane potential dye fluorescence; channel activated by saturating DAMGO dose; inhibition, % at 10 µM; 920 tested, 42% active; AID 2776;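 active = compounds whose fluorescence signal differed from control wells by over 3 SD, either direction, in both duplicate plates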
TRPC4 spec: mouse TRPC4 modulation by TRPC6 hits, confirmation, selectivity assay for TRPC6 inhibitor project, cell-based, HEK293 TRPC4/mu-opioid, membrane potential dye; AID 2777, 2010; shares compounds with TRPC6 inh; activity change, negative = inhibition, % at 10 µM; 920 tested, 61% active; membrane potential fluorescence;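 active = rise or fall in signal beyond 3 SD of buffer-only wells in both replicate plates, either sign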;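 also: integrated kinetic ratio of fluorescence range over baseline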
HEK293 MPD ctr 2-1: nonspecific membrane potential effects, parental HEK293, confirmation, counter-screen for TRPC6 inhibitor project, cell-based, second counter screen; shares compounds with TRPC6 inh; parental HEK293 membrane potential dye fluorescence; maximal acetylcholine challenge after compound addition; signal change vs control, % at 10 µM; 920 tested, 31% active;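 active = membrane potential signal moving either way by over 3 SD of the maximum-effect control, in both duplicate plates, meaning non-specific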
HEK293 MPD ctr-1: membrane potential modulation in parental HEK293, confirmation, counter-screen for TRPC6 inhibitor project, cell-based; 920 tested, 60% active; shares compounds with TRPC6 inh; parental HEK293 membrane potential dye fluorescence; membrane potential signal change, % at 10 µM;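 active = membrane potential signal shifting up or down by more than 3 SD of buffer-only wells, on both duplicate plates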
HEK293 MPD ctr-2: parental HEK293 membrane potential modulation, confirmation, counter-screen for TRPC6 modulator project, cell-based. membrane potential signal change, % at 10 µM. shares compounds with TRPC6 inh. membrane potential dye fluorescence. 2,400 tested, 51% active;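 active = membrane potential signal moves up or down beyond 5 SD from buffer-only wells, on both duplicate plates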
HEK293 MPD ctr 2-2: second counter-screen for TRPC6 modulators: effect in parental HEK293 cells | shares compounds with TRPC6 inh | inhibition, % at 10 µM | AID 488926 | 2,400 tested, 14% active | membrane potential dye fluorescence; after compound, maximal acetylcholine stimulation;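 active = membrane potential signal drops by more than 5 SD from the mean control signal, in both duplicate plates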;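 also: plate controls were acetylcholine ECmax control wells for no effect and buffer only wells for full effect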
TRPC4 ctr mod: TRPC4 modulation by TRPC6 hit compounds, confirmation, selectivity assay for TRPC6 modulator project, cell-based, HEK293 TRPC4/mu-opioid, membrane potential dye, mouse | shares compounds with TRPC6 inh | membrane potential fluorescence | percent change from control (negative = decrease, positive = increase), % at 10 µM | 2,400 tested, 69% active | AID 488927, 2010;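 active = membrane potential signal moved up or down beyond 5 SD of buffer control wells, in both duplicate plates, actives on both sides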;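 also: plate controls were assay buffer wells for no effect and DAMGO maximal-effect wells for full effect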
TRPC4/MOR inh 2: mouse TRPC4 off-target activity of TRPC6 modulators, second screen; shares compounds with TRPC6 inh; HEK293 TRPC4/mu-opioid, membrane potential dye fluorescence; stimulated with maximal-effect DAMGO; inhibition, % at 10 µM; 2,400 tested, 55% active;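 active = drop in membrane potential signal beyond 5 SD of the control wells in both duplicate plates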;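 also: TRPC4 counter screen for TRPC6 hits run under conditions tuned for TRPC6 not TRPC4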
TRPC6 block conf: mouse TRPC6 channel inhibitors, confirmation, HEK293 cells, membrane potential dye, duplicate. 3,300 tested, 43% active. ACh-evoked depolarization. shares compounds with TRPC6 inh. inhibition, % at 10 µM;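 active = fluorescence ratio falls more than 5 SD below the full-stimulation control mean, in both duplicate runs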;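 also: integrated fluorescence ratio of peak minus minimum over baseline after agonist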
TRPC6 act conf: mouse TRPC6 channel activators, confirmation, HEK293 cells, membrane potential dye, duplicate | shares compounds with TRPC6 inh | HEK293-TRPC6 membrane potential dye fluorescence, FDSS | activation, % at 10 µM | 2,800 tested, 11% active | AID 488961, 2010;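 active = ratio signal rise beyond 5 SD above unstimulated control wells' mean, seen in both duplicate runs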;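 also: plate controls were buffer EC0 wells for no effect and acetylcholine ECmax response for full effect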
Active calls of the source: *.

How did C/C(Cl)=C/Cn1c(SCCN2CCOCC2)nc2c1c(=O)[nH]c(=O)n2C do in these assays?
TRPC4 inh: inactive; TRPC4 agonist: inactive; TRPC4 potent: inactive; TRPC6 inh: inactive; TRPC6 activator: inactive

Results for CCOC(=O)N1CCC(N2Cc3cccc(C(=O)Nc4ccc(CC)cc4)c3C2=O)CC1 ?
TRPC4 inh: inactive; TRPC4 agonist: inactive; TRPC4 potent: inactive; TRPC6 inh: -7.4*; TRPC6 activator: inactive; TRPC4 spec 2: inactive; TRPC4 spec: inactive; HEK293 MPD ctr 2-1: inactive; HEK293 MPD ctr-1: inactive; TRPC6 block conf: inactive; TRPC6 act conf: inactive

How did CCOC(=O)c1ccc(NC(=O)CN(Cc2ccc(Cl)cc2)S(C)(=O)=O)cc1 do in these assays?
TRPC4 inh: inactive; TRPC4 agonist: inactive; TRPC4 potent: inactive; TRPC6 inh: -6.6*; TRPC6 activator: inactive; TRPC4 spec 2: inactive; TRPC4 spec: -12%*; HEK293 MPD ctr 2-1: inactive; HEK293 MPD ctr-1: inactive; TRPC6 block conf: inactive; TRPC6 act conf: inactive

How did Cc1ccc(Cn2c(=N)c(C(=O)NCc3ccco3)cc3c(=O)n4ccccc4nc32)cc1 do in these assays?
TRPC4 inh: inactive; TRPC4 agonist: 48*; TRPC4 potent: inactive; TRPC6 inh: -5*; TRPC6 activator: inactive; HEK293 MPD ctr-2: inactive; HEK293 MPD ctr 2-2: inactive; TRPC4 ctr mod: -32%*; TRPC4/MOR inh 2: 38%*; TRPC6 block conf: 36%*; TRPC6 act conf: inactive

How did O=C(CNC(=O)c1ccccc1F)N/N=C/c1cn[nH]c1-c1ccccc1 do in these assays?
TRPC4 inh: inactive; TRPC4 agonist: inactive; TRPC4 potent: inactive; TRPC6 inh: -5.8*; TRPC6 activator: inactive; HEK293 MPD ctr-2: inactive; HEK293 MPD ctr 2-2: inactive; TRPC4 ctr mod: inactive; TRPC4/MOR inh 2: inactive; TRPC6 block conf: inactive

Results for COc1ccc(S(=O)(=O)N2CCCOC2CNC(=O)C(=O)NCCCN2CCOCC2)cc1 (centres undefined) ?
TRPC4 inh: inactive; TRPC4 agonist: inactive; TRPC4 potent: inactive; TRPC6 inh: inactive; TRPC6 activator: inactive

How did O=[N+]([O-])c1cc(NCCO)c(N2CCCCCC2)c2nonc12 do in these assays?
TRPC4 inh: inactive; TRPC4 agonist: inactive; TRPC4 potent: inactive; TRPC6 inh: inactive; TRPC6 activator: inactive

Results for c1ccc(-c2ccccc2OCCCCN2CCCCCC2)cc1 ?
TRPC4 inh: inactive; TRPC4 agonist: inactive; TRPC4 potent: inactive; TRPC6 inh: inactive; TRPC6 activator: inactive

How did Cc1onc(-c2ccccc2)c1C(=O)Nc1ccc(Br)cc1Cl do in these assays?
TRPC4 inh: inactive; TRPC4 agonist: inactive; TRPC4 potent: inactive; TRPC6 inh: inactive; TRPC6 activator: inactive

How did CN1CCc2c(sc(NC(=O)c3ccc(S(=O)(=O)N4CCCCCC4)cc3)c2C(N)=O)C1 do in these assays?
TRPC4 inh: inactive; TRPC4 agonist: inactive; TRPC4 potent: inactive; TRPC6 inh: -6.5*; TRPC6 activator: inactive; HEK293 MPD ctr-2: inactive; HEK293 MPD ctr 2-2: inactive; TRPC4 ctr mod: -69%*; TRPC4/MOR inh 2: inactive; TRPC6 block conf: inactive; TRPC6 act conf: inactive

Results for Cc1cc(C)n(-c2ccc(C(F)(F)F)cc2[N+](=O)[O-])n1 ?
TRPC4 inh: inactive; TRPC4 agonist: inactive; TRPC4 potent: inactive; TRPC6 inh: -5.3*; TRPC6 activator: inactive; HEK293 MPD ctr-2: inactive; HEK293 MPD ctr 2-2: inactive; TRPC4 ctr mod: 9.5%*; TRPC4/MOR inh 2: inactive; TRPC6 block conf: inactive; TRPC6 act conf: inactive

How did CN(CC(=O)Nc1ccccc1C(F)(F)F)C(=O)CN1C(=O)C2CCCCC2C1=O (centres undefined) do in these assays?
TRPC4 inh: inactive; TRPC4 agonist: inactive; TRPC4 potent: inactive; TRPC6 inh: inactive; TRPC6 activator: inactive

How did O=C1NC(=S)S/C1=C/c1ccc(Oc2cnccn2)cc1 do in these assays?
TRPC4 inh: inactive; TRPC4 agonist: inactive; TRPC4 potent: inactive; TRPC6 inh: inactive; TRPC6 activator: inactive
